Experimental data published in ChEMBL document CHEMBL4406806, “Design, Synthesis, and Characterization of Ogerin-Based Positive Allosteric Modulators for G Protein-Coupled Receptor 68 (GPR68)” (J Med Chem, 2019).
Active and inactive are the calls of the source. The rule behind the calls is not given here.

What was measured:
[1] = target: G-protein coupled receptor 68 (Homo sapiens) (UniProt Q15743); assay: (§1) Positive allosteric modulation of human GPR68 expressed in HEK293T cells co-expressing Gs assessed as stimulation of proton-mediated cAMP production in HBSS buffer containing pH 6.8 to 8.2 HEPES/pH 8.3 to 8.6 TAPS measured after 20 to 30 mins in presence of PDE inhibitor Ro 20-1724 by luciferase-glo reporter gene assay; format: functional, cell-based
Chain of G-protein coupled receptor 68 (Homo sapiens) (Q15743 whole entry): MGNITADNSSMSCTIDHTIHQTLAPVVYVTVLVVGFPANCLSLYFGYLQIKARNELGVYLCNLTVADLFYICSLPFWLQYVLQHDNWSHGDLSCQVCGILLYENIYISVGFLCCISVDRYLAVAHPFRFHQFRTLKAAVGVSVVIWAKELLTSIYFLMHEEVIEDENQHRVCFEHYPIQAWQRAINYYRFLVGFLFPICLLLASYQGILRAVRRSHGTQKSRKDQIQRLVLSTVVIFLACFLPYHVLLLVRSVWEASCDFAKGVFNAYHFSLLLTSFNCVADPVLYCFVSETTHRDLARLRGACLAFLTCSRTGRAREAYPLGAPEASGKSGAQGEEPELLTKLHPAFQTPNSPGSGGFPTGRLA
Procedure, shortened: (§2)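 Transient co-transfection of HEK293T with receptor and GloSensor plasmids using PEI, overnight, then replated in DMEM + 1% dFBS for 6–24 h. Luciferin 3.5 mM loaded for 1 h at 37 °C in HBSS/20 mM TAPS, pH 8.40. Proton series: Ca/Mg-free HBSS with MES (pH 5.60–6.70), HEPES (6.80–8.20) or TAPS (8.30–8.60), plus 10 μM Ro 20-1724. BSA 1 mg/mL added where solubility required. Luminescence read at 20–30 min. At least six 16-point proton curves across modulator concentrations, quadruplicate, ≥3 independent assays.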

[2] = target: G-protein coupled receptor 68 (Homo sapiens) (UniProt Q15743); assay: as §1, with “production by measuring allosteric index” for “production”; format: functional, cell-based; procedure, shortened: as §2
[3] = target: G-prodeshotein coupled receptor 4 (Homo sapiens) (UniProt P46093); assay: as §1, with “GPR4” for “GPR68”; format: functional, cell-based; procedure, shortened: as §2
Chain of G-prodeshotein coupled receptor 4 (Homo sapiens) (P46093 whole entry, looked up): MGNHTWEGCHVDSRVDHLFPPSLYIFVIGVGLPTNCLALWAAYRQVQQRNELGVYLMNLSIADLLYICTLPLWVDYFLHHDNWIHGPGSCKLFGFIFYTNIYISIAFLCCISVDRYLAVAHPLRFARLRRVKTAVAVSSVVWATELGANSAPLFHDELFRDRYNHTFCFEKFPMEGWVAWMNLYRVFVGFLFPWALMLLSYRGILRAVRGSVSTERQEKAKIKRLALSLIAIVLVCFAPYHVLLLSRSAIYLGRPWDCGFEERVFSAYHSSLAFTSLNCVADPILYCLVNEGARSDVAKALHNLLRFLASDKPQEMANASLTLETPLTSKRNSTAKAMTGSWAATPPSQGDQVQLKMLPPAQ

[4] = target: G-protein coupled receptor 68 (Homo sapiens) (UniProt Q15743); assay: as §1, with “production by measuring allosteric affinity cooperativity” for “production”; format: functional, cell-based; procedure, shortened: as §2
[5] = target: G-protein coupled receptor 65 (Homo sapiens) (UniProt Q8IYL9); assay: as §1, with “GPR65” for “GPR68”; format: functional, cell-based; procedure, shortened: as §2
Chain of G-protein coupled receptor 65 (Homo sapiens) (Q8IYL9 whole entry): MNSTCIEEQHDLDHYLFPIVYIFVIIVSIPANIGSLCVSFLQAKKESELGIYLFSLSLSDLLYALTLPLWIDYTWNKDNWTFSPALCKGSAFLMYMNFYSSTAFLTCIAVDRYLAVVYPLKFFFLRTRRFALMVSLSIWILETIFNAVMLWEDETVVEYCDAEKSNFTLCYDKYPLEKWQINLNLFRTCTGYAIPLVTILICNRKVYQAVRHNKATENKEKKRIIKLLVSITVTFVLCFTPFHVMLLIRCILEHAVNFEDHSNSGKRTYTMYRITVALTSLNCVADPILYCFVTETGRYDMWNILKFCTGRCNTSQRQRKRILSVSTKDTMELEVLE

[6] = target: G-protein coupled receptor 68 (Homo sapiens) (UniProt Q15743); assay: as §1, with “production by measuring efficacy cooperativity” for “production”; format: functional, cell-based; procedure, shortened: as §2
[7] = target: G-protein coupled receptor 68 (Homo sapiens) (UniProt Q15743); assay: as §1, with “production by measuring allosteric binding affinity” for “production”; format: functional, cell-based; procedure, shortened: as §2
[8] = target: T1, Adenosine receptor A2a (Homo sapiens, UniProt P29274); assay: Agonist activity at recombinant human A2A receptor expressed in HEK293T cells co-expressing Gs assessed as stimulation of cAMP accumulation measured after 15 mins by Glosensor chemiluminescence assay; format: functional, cell-based
T1 sequence (P29274 whole entry): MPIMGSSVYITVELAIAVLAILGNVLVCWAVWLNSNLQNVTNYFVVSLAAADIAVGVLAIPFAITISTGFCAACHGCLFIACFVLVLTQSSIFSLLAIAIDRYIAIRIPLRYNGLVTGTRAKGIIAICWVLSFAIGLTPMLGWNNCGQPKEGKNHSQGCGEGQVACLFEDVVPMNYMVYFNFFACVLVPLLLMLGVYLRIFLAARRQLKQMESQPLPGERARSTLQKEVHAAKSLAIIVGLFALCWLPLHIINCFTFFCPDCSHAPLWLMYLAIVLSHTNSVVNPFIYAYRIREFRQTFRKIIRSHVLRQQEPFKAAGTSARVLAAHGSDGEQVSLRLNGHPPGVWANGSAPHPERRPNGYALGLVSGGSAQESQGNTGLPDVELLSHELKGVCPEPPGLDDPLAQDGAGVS

[9] = target: T2, Atypical chemokine receptor 3 (Homo sapiens, UniProt P25106); assay: Agonist activity at human ACKR3 expressed in HTLA cells assessed as stimulation of beta-arrestin recruitment at 1 uM incubated for 16 to 20 hrs by bright-glo luminescence assay; format: cell-based
T2 sequence (P25106 whole entry): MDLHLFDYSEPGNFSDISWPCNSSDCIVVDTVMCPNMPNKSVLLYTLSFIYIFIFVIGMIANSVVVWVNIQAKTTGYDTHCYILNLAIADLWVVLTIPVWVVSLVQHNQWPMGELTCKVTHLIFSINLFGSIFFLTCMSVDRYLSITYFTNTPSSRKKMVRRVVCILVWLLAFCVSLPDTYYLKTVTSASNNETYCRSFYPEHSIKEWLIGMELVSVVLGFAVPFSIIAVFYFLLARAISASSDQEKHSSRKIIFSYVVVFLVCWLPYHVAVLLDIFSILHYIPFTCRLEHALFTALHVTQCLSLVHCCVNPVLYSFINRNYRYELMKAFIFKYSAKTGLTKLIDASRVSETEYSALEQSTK

[10] = target: T1, Adenosine receptor A2a; assay: Displacement of [3H]ZM241385 from recombinant human A2A receptor incubated for 90 mins under dark condition by microbeta scintillation method
[11] = target: G-protein coupled receptor 65 (Homo sapiens) (UniProt Q8IYL9); assay: as §1, with “GPR65” for “GPR68”, “production at higher concentration” for “production”; format: functional, cell-based; procedure, shortened: as §2
[12] = target: T1, Adenosine receptor A2a; assay: Antagonist activity at recombinant human A2A receptor expressed in HEK293T cells co-expressing Gs assessed as inhibition of NECA-stimulated cAMP accumulation preincubated for 15 mins followed by NECA addition and measured after 15 mins by Glosensor chemiluminescence assay; format: functional, cell-based
[13] = target: G-protein coupled receptor 68 (Mus musculus) (UniProt Q8BFQ3); assay: as §1, with “mouse” for “human”, “production by measuring efficacy cooperativity” for “production”; format: functional, cell-based
Chain of G-protein coupled receptor 68 (Mus musculus) (Q8BFQ3 whole entry): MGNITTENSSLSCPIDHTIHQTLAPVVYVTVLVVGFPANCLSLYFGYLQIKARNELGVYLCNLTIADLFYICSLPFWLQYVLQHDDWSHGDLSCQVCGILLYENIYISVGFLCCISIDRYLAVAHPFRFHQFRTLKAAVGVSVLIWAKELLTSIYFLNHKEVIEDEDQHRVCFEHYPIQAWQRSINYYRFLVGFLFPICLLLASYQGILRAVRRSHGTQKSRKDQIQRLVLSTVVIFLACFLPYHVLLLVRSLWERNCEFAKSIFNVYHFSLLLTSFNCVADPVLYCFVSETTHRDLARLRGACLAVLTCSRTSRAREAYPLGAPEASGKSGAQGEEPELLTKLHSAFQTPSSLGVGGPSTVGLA
Procedure, shortened: (§3)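 α, β and KB obtained by fitting proton responses with and without modulator to the standard allosteric operational model. Overall index is log(αβ/KB). Values are mean ± SEM from ≥3 independent assays, each run in triplicate or quadruplicate.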

[14] = target: G-protein coupled receptor 68 (Mus musculus) (UniProt Q8BFQ3); assay: as §1, with “mouse” for “human”, “production by measuring allosteric affinity cooperativity” for “production”; format: functional, cell-based; procedure, shortened: as §3
[15] = target: T1, Adenosine receptor A2a; assay: Inverse agonist activity at recombinant human A2A receptor expressed in HEK293T cells co-expressing Gs assessed as decrease in cAMP accumulation measured after 15 mins by Glosensor chemiluminescence assay; format: functional, cell-based
[16] = target: G-prodeshotein coupled receptor 4 (Homo sapiens) (UniProt P46093); assay: as §1, with “GPR4” for “GPR68”, “production at higher concentration” for “production”; format: functional, cell-based; procedure, shortened: as §2
[17] = target: G-protein coupled receptor 68 (Mus musculus) (UniProt Q8BFQ3); assay: as §1, with “mouse” for “human”, “production by measuring allosteric index” for “production”; format: functional, cell-based; procedure, shortened: as §3
[18] = Drug uptake in Swiss albino mouse brain at 25 mg/kg, ip administered as single dose measured up to 2 hrs; format: ADME, organism-based; conditions: in vivo
[19] = target: T3, Melatonin receptor type 1B (Homo sapiens) (UniProt P49286); assay: Agonist activity at human MT2 receptor expressed in HTLA cells assessed as stimulation of beta-arrestin recruitment at 1 uM incubated for 16 to 20 hrs by bright-glo luminescence assay; format: cell-based
T3 sequence (whole entry): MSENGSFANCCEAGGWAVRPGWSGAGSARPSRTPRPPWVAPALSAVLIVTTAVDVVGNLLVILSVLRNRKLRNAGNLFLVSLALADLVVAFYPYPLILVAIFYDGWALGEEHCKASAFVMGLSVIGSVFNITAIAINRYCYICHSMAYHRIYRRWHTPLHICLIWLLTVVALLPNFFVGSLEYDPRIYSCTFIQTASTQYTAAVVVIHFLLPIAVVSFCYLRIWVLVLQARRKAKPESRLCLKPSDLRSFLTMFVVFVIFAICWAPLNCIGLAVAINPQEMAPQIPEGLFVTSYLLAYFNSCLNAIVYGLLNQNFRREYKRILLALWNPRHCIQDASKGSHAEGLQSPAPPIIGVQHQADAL

[20] = Toxicity in Swiss albino mouse assessed as effect on clinical parameter at 25 mg/kg, ip administered as single dose; format: organism-based; conditions: in vivo
[21] = target: T4, Melatonin receptor type 1A (Homo sapiens, UniProt P48039); assay: Agonist activity at human MT1 receptor expressed in HTLA cells assessed as stimulation of beta-arrestin recruitment incubated for 16 to 20 hrs by bright-glo luminescence assay; format: cell-based
T4 sequence (P48039 whole entry): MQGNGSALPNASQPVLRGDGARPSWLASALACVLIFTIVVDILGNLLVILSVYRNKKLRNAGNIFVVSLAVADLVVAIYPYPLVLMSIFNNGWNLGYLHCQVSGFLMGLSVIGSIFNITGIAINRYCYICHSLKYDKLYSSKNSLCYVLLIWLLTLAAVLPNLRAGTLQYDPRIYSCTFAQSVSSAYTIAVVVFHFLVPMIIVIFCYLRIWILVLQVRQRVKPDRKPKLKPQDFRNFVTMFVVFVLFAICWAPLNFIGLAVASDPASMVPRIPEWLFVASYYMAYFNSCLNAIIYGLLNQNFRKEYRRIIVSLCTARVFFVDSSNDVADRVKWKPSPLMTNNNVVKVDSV
Procedure, shortened: (§4)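 Tango arrestin assay in HTLA cells transfected with receptor DNA overnight in DMEM + 10% FBS, then replated on poly-L-Lys in DMEM + 1% dFBS. Drugs added 6 h later and incubated overnight (16–20 h). Medium removed, Bright-Glo added, luminescence counted.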

[22] = Drug uptake in Swiss albino mouse brain at 25 mg/kg, ip administered as single dose measured after 0.5 hrs; format: ADME, organism-based; conditions: read-out: Drug uptake
[23] = target: T5, 5-hydroxytryptamine receptor 2B (Homo sapiens, UniProt P41595); assay: Displacement of [3H]LSD from recombinant human 5HT2B stably expressed in HEK cell membranes incubated for 90 mins under dark condition by microbeta scintillation counting analysis
T5 sequence (P41595 whole entry): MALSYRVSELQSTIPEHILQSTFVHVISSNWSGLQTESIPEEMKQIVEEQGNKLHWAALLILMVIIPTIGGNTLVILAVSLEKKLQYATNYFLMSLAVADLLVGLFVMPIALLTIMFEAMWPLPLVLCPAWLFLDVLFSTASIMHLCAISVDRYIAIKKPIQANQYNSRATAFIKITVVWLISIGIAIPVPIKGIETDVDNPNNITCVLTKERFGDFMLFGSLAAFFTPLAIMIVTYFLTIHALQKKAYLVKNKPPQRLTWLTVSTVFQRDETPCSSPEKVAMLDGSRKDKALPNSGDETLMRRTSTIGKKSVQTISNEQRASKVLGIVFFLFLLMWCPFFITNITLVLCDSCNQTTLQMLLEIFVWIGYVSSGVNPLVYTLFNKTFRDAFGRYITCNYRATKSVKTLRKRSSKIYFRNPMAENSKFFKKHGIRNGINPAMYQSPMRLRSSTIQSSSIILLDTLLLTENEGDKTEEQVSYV

[24] = Drug uptake in Swiss albino mouse plasma at 25 mg/kg, ip administered as single dose measured after 0.5 hrs; format: ADME, organism-based
[25] = target: T4, Melatonin receptor type 1A; assay: Agonist activity at human MT1 receptor expressed in HTLA cells assessed as stimulation of beta-arrestin recruitment at 1 uM incubated for 16 to 20 hrs by bright-glo luminescence assay; format: cell-based
[26] = target: T5, 5-hydroxytryptamine receptor 2B; assay: Agonist activity at human 5HT2B receptor expressed in Flp-In-HEK cells co-expressing Gq assessed as stimulation of calcium mobilization measured for 2 mins by fluo-4 calcium dye-based FLIPR assay; format: functional, cell-based
Procedure, shortened: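 HEK293 cells stably expressing 5-HT2B, seeded overnight (16–20 h) on poly-L-Lys in DMEM + 1% dFBS. Fluo-4 Direct dye loaded for 1 h at 37 °C in HBSS/20 mM HEPES/2.5 mM probenecid, pH 7.40. Drug diluted in buffer with 1 mg/mL BSA and 0.1 mg/mL ascorbic acid. Fluorescence read for 2 min; peak fold of basal within the first minute.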

[27] = Drug uptake in Swiss albino mouse plasma at 25 mg/kg, ip administered as single dose measured up to 2 hrs; format: ADME, organism-based; conditions: in vivo
[28] = target: T6, Melatonin receptor type 1B (Homo sapiens, UniProt P49286); assay: Agonist activity at human MT2 receptor expressed in HTLA cells assessed as stimulation of beta-arrestin recruitment incubated for 16 to 20 hrs by bright-glo luminescence assay; format: cell-based; procedure, shortened: as §4
T6 sequence (P49286 whole entry): T3 sequence (whole entry)

[29] = target: T5, 5-hydroxytryptamine receptor 2B; assay: Antagonist activity at human 5HT2B receptor expressed in Flp-In-HEK cells co-expressing Gq assessed as inhibition of 5HT-induced stimulation of calcium mobilization preincubated for 10 mins followed by 5HT addition by fluo-4 calcium dye-based FLIPR assay; format: functional, cell-based
[30] = target: T3, Melatonin receptor type 1B (Homo sapiens); assay: Agonist activity at human MT2 receptor expressed in HTLA cells assessed as stimulation of beta-arrestin recruitment incubated for 16 to 20 hrs by bright-glo luminescence assay relative to control; format: cell-based; procedure, shortened: as §4
[31] = target: T2, Atypical chemokine receptor 3; assay: Agonist activity at human ACKR3 expressed in HTLA cells assessed as stimulation of beta-arrestin recruitment incubated for 16 to 20 hrs by bright-glo luminescence assay; format: cell-based; procedure, shortened: as §4

Activity [1] | Activity_index [2] | Activity [3] | log(activity) [4] | Activity [5] | log(activity) [6] | pKb [7] | Activity [9] | Activity index [2] | Activity [11] | log(activity) [13] | log(activity) [14] | Activity [16] | Activity index [17] | Ki ([23]; read-out: Ki) | Ki ([23]; read-out: pKi (converted)) | Activity [26] | Ki [29] | SMILES | other results
inactive | inactive | inactive | inactive | inactive | inactive | inactive |  |  |  |  |  |  |  |  |  |  |  | CN(C)c1nc(NCc2ccccc2)nc(-c2ccccc2CO)n1 | 
inactive | inactive | inactive | inactive | inactive | inactive | inactive |  |  |  |  |  |  |  |  |  |  |  | Nc1nc(NCc2ccccc2)nc(-c2cccc(CO)c2)n1 | 
 |  |  | 0.49 |  | 0.41 |  | inactive | 6.11 | inactive | -0.02 | 1.41 | inactive | 5.68 |  |  |  |  | Nc1nc(NCc2ccc(Cl)cc2)nc(-c2ccccc2CO)n1 | Activity [8]: inactive; Ki [10]: 300 nM; Ki [12]: 6700 nM; IC50 [15]: 1700 nM
Dose-dependent effect |  |  | 0.6 |  | 0.36 |  |  | 5.31 |  | 0.04 | 0.8 |  | 4.97 |  |  |  |  | Nc1nc(NCc2ccccc2)nc(-c2ccccc2CO)n1 | 
 |  |  | 0.62 |  | 0.21 |  |  | 6.35 |  | 0.08 | 0.91 |  | 5.89 |  |  |  |  | Nc1nc(NCCCCc2ccccc2)nc(-c2ccccc2CO)n1 | 
Dose-dependent effect |  |  | 0.9 |  | 0.06 |  |  | 6.83 | inactive | 0.09 | 1.26 | inactive | 6.46 | 219 nM | 100 to 316 nM | inactive | 310 nM | Nc1nc(NCc2ccc(Oc3ccccc3)cc2)nc(-c2c(F)cccc2CO)n1 | Drug uptake [18]: Active; Activity [19]: Active; Activity [20]: Non-Toxic; EC50 [21]: 320 nM; Kd [21]: 5900 nM; concentration at 0.5 h [22]: > 10 µM; concentration at 0.5 h [24]: > 10 µM; Activity [25]: Active; Drug uptake [27]: Active; EC50 [28]: 540 nM; Kd [28]: 1100 nM; Emax [30]: 24%
 |  |  | 1.03 |  | 0.01 |  | Active | 6.38 | inactive | 0.13 | 0.99 | inactive | 5.98 | 295 nM | 100 to 316 nM | inactive | 212 nM | Nc1nc(NCCCc2ccccc2)nc(-c2cc(Cl)ccc2CO)n1 | EC50 [31]: 690 nM
 |  |  | 1.09 |  | 0.03 |  | Active | 6.26 | inactive | 0.13 | 1.06 | inactive | 5.92 | 209 nM | 100 to 316 nM | inactive | 678 nM | Nc1nc(NCCc2ccccc2)nc(-c2cc(Cl)ccc2CO)n1 | EC50 [31]: 1700 nM
inactive | inactive | inactive | inactive | inactive | inactive | inactive |  |  |  |  |  |  |  |  |  |  |  | CC(=O)c1cccc(-c2nc(N)nc(NCc3ccccc3)n2)c1 | 
